Compound activity as filed in PubChem BioAssay.
Rows were chosen to be rich in hits. Some 12% of all compounds tested hit in one or more screens of this group.
PKD1 inh = inhibitors of human PKD1 kinase; Q15139; PKD1 kinase fluorescence polarization assay; inhibition, % (no concentration beside the values); 200,000 tested, 0.056% active
Rad51 HR inh = Rad51 (human) homologous recombination inhibition; inhibition, % at 10 µM; 200,000 tested, 0.085% active; Q06609; hRad51 DNA strand exchange, fluorescence dequenching; AID 1385;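 active means inhibition above 40% at the single screening dose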;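 further: 0% = DMSO control wells and 100% = blanks with heterologous ssDNA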
Target sequence (Q06609 whole entry, looked up): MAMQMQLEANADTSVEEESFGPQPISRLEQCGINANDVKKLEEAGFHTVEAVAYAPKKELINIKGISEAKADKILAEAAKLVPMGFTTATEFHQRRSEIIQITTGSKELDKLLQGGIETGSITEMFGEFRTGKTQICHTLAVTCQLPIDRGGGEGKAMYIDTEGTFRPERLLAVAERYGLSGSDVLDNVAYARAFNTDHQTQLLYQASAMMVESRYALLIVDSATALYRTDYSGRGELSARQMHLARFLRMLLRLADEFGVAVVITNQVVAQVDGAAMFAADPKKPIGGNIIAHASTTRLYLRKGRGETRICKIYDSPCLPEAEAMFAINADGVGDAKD
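Test system – preformed human Rad51 ssDNA filaments · Reagent – Donor/quencher-labelled 47-bp dsDNA substrate · Incubation – 37 °C 15-min filament assembly, 30-min compound preincubation, 15-min exchange · Signal – FRET fluorescence dequenching, excitation 485 nm, emission 520 nm · Read-out – percent inhibition from fluorescence, normalised to plate control and blank means · Benchmarks – plate control and blank wells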
L major viab = reduces viability of Leishmania major promastigotes; resazurin fluorescence viability; 200,000 tested, 9% active; inhibition, % at 10 µM;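 further: promastigotes grown with compound for 44 hours at 28 °C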
CHOP inh = CHOP inhibition in unfolded protein response; CHO-K1 CHOP-promoter luciferase, tunicamycin-induced, 15-18 h; inhibition, % at 10 µM; 220,000 tested, 3.8% active;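 active means compounds that reduced the stress-induced luciferase reporter signal by more than about 70% of percent inhibition, limit read from the data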;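 further: 0% = tunicamycin plus vehicle and 100% = wells without tunicamycin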
Arbovirus inh = arbovirus infection inhibition. arbovirus infection cell-based antiviral screen. inhibition, % at 10 µM. 200,000 tested, 0.37% active. AID 1251; in the data active means inhibition above about 30%
Wee1 degr inh = human Wee1 degradation inhibition, primary screen. reporter increase, % at 5 µM. AID 1321. 220,000 tested, 1.2% active. HeLa Luc-Wee1K328M stability, luciferase luminescence; 100% = proteasome inhibitor MG132 effect. P30291;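 active means activation above the mean of all tested compounds plus 3 SD, set per screening run, cut at about 8.8% in these data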;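 further: cells exposed to compound for 20 h before luminescence read; 0% = DMSO alone and 100% = MG132 at 30 µM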
Active calls of the source: *; / = no result given. Unless noted, no stated cut-off is given here; in the data, active means inhibition above about 50%; inactive means the rest.

SMILES | PKD1 inh | Rad51 HR inh | L major viab | CHOP inh | Arbovirus inh | Wee1 degr inh
N/C(=N\N=C\c1ccc(Br)o1)c1nonc1N | / | 16 | / | -9 | / | 7
Cc1nn(CCCC(=O)Nc2sc3c(c2C#N)CCC3)c(C)c1[N+](=O)[O-] | 12 | -4 | 26 | 8 | -2 | -2
Cc1ccc(-n2cc(CN(C)Cc3nccn3C)c(-c3ccc(F)cc3)n2)cc1 | -1 | 6 | 80* | 30 | -33 | -2
CCOc1ccc(/C=N/Nc2cc(=O)n(C)c(=O)n2C)cc1 | -9 | 0 | 71* | -19 | -2 | 2
CCCc1n(CC)c2ccccc2[n+]1CC(O)COC1CCCCC1 (stereo unspecified) | -1 | 29 | 97* | 0 | 2 | -2
Cc1ccc(Cn2c(SCCN3CCCCC3)nc3c2c(=O)n(C)c(=O)n3C)cc1 | -7 | -3 | 99* | 22 | 2 | -2
O=C(/C=C/c1ccncc1)c1ccc2c(c1)OCCO2 | 14 | -2 | 100* | -105 | -38 | -3
Cc1cc(C)n(-c2nc3c(c(=O)[nH]c(=O)n3C)n2Cc2ccc(F)cc2)n1 | -10 | 66* | 0 | -10 | 0 | 1
O=C(/C=C/c1ccc(Cl)cc1)NC1CC2CCC1C2 (stereo unspecified) | -1 | -30 | 3 | -20 | 0 | 1
Cn1c(NCc2c(O)ccc3ccccc23)nc2ccccc21 | -1 | -2 | 100* | 17 | 26 | 1
CC(C)Oc1ccc(CCc2n[nH]c(=S)n2-c2ccccc2)cc1 | -7 | 5 | -5 | -9 | 5 | 3
OCCOc1cccc(CN2CCC(CO)(CCOc3ccccc3)CC2)c1 | 1 | 7 | -5 | 44 | -8 | 1
CCCC(=O)OCCNc1cc(SCc2ccco2)c2nonc2c1[N+](=O)[O-] | -1 | -8 | 16 | 13 | -44 | -1
COc1ccc(NC(=O)CSc2nnc3n2CCCCC3)cc1 | 0 | / | -3 | 27 | 0 | 3
COc1cc(/C=N/NC(=O)c2cccnc2)ccc1OCC(=O)Nc1c(C)cc(C)cc1C | -14 | 6 | 54* | -7 | -1 | 2
O=[N+]([O-])c1c(N2CCN(CCO)CC2)nc2ccccn12 | / | 7 | / | -2 | / | -1
N#CC1=C2N=C(N)c3ccccc3N2C2=C(C(=O)CCC2)C1c1cccc(Cl)c1 (stereo unspecified) | -7 | / | 81* | 6 | -9 | -1
CN1/C(=C\C(=O)c2cccnc2)C(C)(C)c2ccccc21 | 14 | / | 7 | 14 | -17 | 0
COc1ccc(NC(=O)[C@@H](NC(=O)c2ccccc2F)C(C)C)cc1S(=O)(=O)N1CCOCC1 | 0 | -8 | -2 | 9 | 16 | -2
CCCNC(=S)N1CC2(C)CN(C(=O)C(=O)OC)CC(C)(C1)C2=O | -7 | 12 | -5 | -5 | 2 | 0
COc1ccc(CC2NCCC3=CC(=O)CCC32)cc1O (stereo unspecified) | / | -6 | / | / | / | /
CC(C)=CCN1CCN(Cc2cccn2-c2ccccn2)CC1CCO (stereo unspecified) | 2 | -14 | -2 | -2 | 10 | 0
CCOc1cc(CNC(C)C)c(Cl)cc1OCC(=O)NCCc1ccccc1 | 15 | 0 | 99* | -8 | -5 | 3
CCOc1ccc(C(c2c(NC(=O)c3ccccc3)sc(C)c2C)N2CCN(C)CC2)cc1 (stereo unspecified) | 0 | -3 | 52* | 26 | -28 | -2
Cn1c(SCc2ccc(Cl)cc2)nc(C(F)(F)F)cc1=O | -9 | -6 | -1 | 73* | 10 | -2
SMILES | PKD1 inh | Rad51 HR inh | L major viab | CHOP inh | Arbovirus inh | Wee1 degr inh
O=C(NCCCN1CCCC1)c1ccc(CSCc2cccc(Cl)c2)o1 | -3 | 1 | 99* | 42 | -24 | 2
O=C(CSc1nc2c(c(C(F)(F)F)n1)CCc1ccccc1-2)NCc1ccccc1 | 1 | -9 | -4 | 12 | -1 | -2
CCN(CC)S(=O)(=O)c1cccc(NC(=O)c2ccc(SC)cc2OC)c1 | 11 | -7 | 62* | 12 | -4 | -4
C=CCn1c(SCC(=O)Nc2c(C)cccc2C)nnc1-c1cnccn1 | -4 | -1 | -2 | 36 | -4 | 4
CC(=O)Nc1ccc2nc(-c3ccccc3)cn2c1 | -4 | 7 | 4 | 11 | -4 | -2
CC(C)CC(=O)NC(NC(=S)Nc1cccc2cccnc12)C(Cl)(Cl)Cl (stereo unspecified) | -1 | -1 | 52* | 45 | 3 | -2
CCN(CC)CCCNC(=O)CSc1nc2c(c(C(F)(F)F)n1)CCc1ccccc1-2 | 2 | -2 | 60* | 13 | -26 | 1
CCOC(=O)c1c(-c2ccc(C)o2)csc1NC(=O)CSc1nnc(C)s1 | -4 | -8 | 2 | 27 | 7 | 9
Cc1ccc(/C=C/C(=O)c2nc3ccccc3[nH]2)cc1 | 1 | -6 | 98* | -45 | 16 | -1
Cc1nc(Br)c(Br)c(C)c1Br | / | -76 | / | 16 | / | 5
C=CCc1cc(/C=N/NC(=O)CSc2nnc(CCCc3ccc(OC)cc3)o2)cc(OC)c1O | 1 | 23 | 0 | 78* | 8 | 1
COc1cc(CN2CCN(c3ccccc3C)CC2)cc([N+](=O)[O-])c1O | -12 | 26 | 7 | 30 | 6 | 1
O=c1oc2ccccc2c(O)c1/C=C1\C=Nc2ccccc21 | -6 | -9 | 100* | -2 | -13 | -3
O=[N+]([O-])/C(C(Cl)=C(Cl)Cl)=C(/NC1CC1)Sc1ccccc1 | -1 | -5 | 0 | 19 | 3 | 0
CCCN1CCN(C(=S)NCc2ccc(Cl)cc2)CC1 | -2 | / | 81* | 19 | 0 | 0
CN(CC(=O)O/N=C(\N)c1ccc([N+](=O)[O-])cc1)S(=O)(=O)c1ccc2ccccc2c1 | -1 | / | -2 | 32 | -1 | -1
Clc1ccc2c(NNc3ccccc3Cl)ccnc2c1 | 6 | 5 | -3 | 47 | 1 | 2
CCS(=O)(=O)N1CCC(C(=O)O)CC1 | -1 | -2 | -6 | -10 | 3 | 2
Cc1ccccc1Oc1cc(NC(=O)CCCn2nc(C)c([N+](=O)[O-])c2C)cc([N+](=O)[O-])c1 | -2 | 3 | 98* | 91* | -32 | 2
O=C(CCN1CCCCC1)Nc1cccc(Cl)c1 | -2 | 0 | 5 | 25 | 5 | -1
CCOc1ccc(S(=O)(=O)NCCN2CCOCC2)c2ccccc12 | -5 | -1 | 96* | 8 | 11 | 3
O=C1C2ON(c3ccccc3)C(c3ccccc3F)C2C(=O)N1c1ccccc1 (stereo unspecified) | 15 | 3 | -7 | 80* | 1 | -1
